Results: ChEMBL document CHEMBL2157969, “Chalcone inhibitors of the NorA efflux pump in Staphylococcus aureus whole cells and enriched everted membrane vesicles” (Bioorg Med Chem, 2012)
Calls of active or inactive are those of the source. The calls are words filed in the database; no cut-off is given here.

How the values were obtained:
[1] = test system: Escherichia coli; experiment: Inhibition of Hoechst 33342 dye in norA-deficient Escherichia coli DH10B expressing pTrc99A at 2 ug/mL by spectrofluorometer analysis; format: functional, organism-based; settings: K-12 DH10B
Procedure, shortened: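 Everted membrane vesicles were made from overnight E. coli DH10B carrying pTrcHis2C-norA or control pTrc99A. PMSF (0.1 mM final) was added before French press and DNase (0.1 mg/mL final) to the lysate. Vesicles were diluted to 80 µg protein/mL in 50 mM potassium HEPES, 8.5 mM NaCl, 2 mM MgCl2, pH 7.2. Hoechst 33342 was added, then Mg2+-ATP after the signal stabilised (~30 s). Inhibitor was added at 150–160 s. Fluorescence ex 355/em 457 nm over 300 s.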

[2] = test system: Escherichia coli; experiment: Inhibition of acridine orange efflux in norA-deficient Escherichia coli DH10B expressing pTrc99A at 2 ug/mL by spectrofluorometer analysis; format: functional, organism-based; settings: K-12 DH10B
Procedure, shortened: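 Proton gradient was read with acridine orange (500 nM final) in NorA-enriched or pTrc99A control everted E. coli DH10B vesicles. Buffer: 50 mM potassium HEPES, 8.5 mM NaCl, 2 mM MgCl2, pH 7.2. Vesicles were energised with Mg2+-ATP. Valinomycin and nigericin dissipated the gradients, and norfloxacin was given at 10 µM. Fluorescence ex 494/em 530 nm.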

[3] = molecular target: T1, Quinolone resistance protein NorA (Staphylococcus aureus) (UniProt P0A0J7); experiment: Inhibition of norA in Staphylococcus aureus ATCC 29213 assessed as fold reduction in ciprofloxacin MIC at 12.5 ug/mL by checkerboard assay
T1 sequence (whole entry): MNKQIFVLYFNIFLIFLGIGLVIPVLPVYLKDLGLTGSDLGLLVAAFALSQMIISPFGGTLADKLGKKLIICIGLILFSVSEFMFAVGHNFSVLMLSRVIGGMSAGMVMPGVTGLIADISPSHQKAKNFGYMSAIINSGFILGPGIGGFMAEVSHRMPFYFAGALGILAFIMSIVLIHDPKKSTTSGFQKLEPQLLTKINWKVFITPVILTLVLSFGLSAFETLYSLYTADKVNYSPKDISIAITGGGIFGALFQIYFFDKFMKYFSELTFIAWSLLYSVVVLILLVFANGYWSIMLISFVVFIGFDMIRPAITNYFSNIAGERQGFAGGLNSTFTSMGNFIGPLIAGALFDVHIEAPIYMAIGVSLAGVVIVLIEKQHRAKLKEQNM

[4] = molecular target: T1, Quinolone resistance protein NorA (Staphylococcus aureus); experiment: Inhibition of norA-mediated ethidium bromide efflux in methicillin-resistant Staphylococcus aureus SA-1199B at 5 ug/ml by spectrofluorometric analysis
Procedure, shortened: (§1)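 Ethidium bromide efflux from S. aureus cells in MHB II, compounds dissolved in DMSO. Reserpine 20 µg/mL as positive control and 1% DMSO as negative control; background taken from a resuspended pellet in clean medium. Fluorescence read at ex 530/em 600 nm in duplicate; mean given as percent reduction of efflux versus control.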

[5] = test system: Staphylococcus aureus; experiment: Antibacterial activity against Staphylococcus aureus SA-1199B overexpressing norA at 0.2 to 25 ug/ml after 20 hrs by microdilution method; format: functional, organism-based
Procedure, shortened: (§2)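 Broth microdilution in Mueller Hinton broth II with an inoculum of 5 × 10⁵ cfu/mL, incubated 20 h at 35 °C. MIC is the lowest concentration with no visible growth. Controls were bacteria with DMSO at up to about 1%, and ciprofloxacin. Run to CLSI/EUCAST guidelines in duplicate or more.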

[6] = molecular target: T2, Quinolone resistance protein NorA (Staphylococcus aureus, UniProt P0A0J7); experiment: Inhibition of norA-mediated ethidium bromide efflux in methicillin-resistant Staphylococcus aureus SA-1199B by spectrofluorometric analysis; procedure, shortened: as §1
T2 sequence (P0A0J7 whole entry): T1 sequence (whole entry)

[7] = molecular target: T1, Quinolone resistance protein NorA (Staphylococcus aureus); experiment: Inhibition of norA in Staphylococcus aureus SA-1199B overexpressing norA assessed as fold reduction in ciprofloxacin MIC at 12.5 ug/mL by checkerboard assay
Procedure, shortened: (§3)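 Checkerboard in MHB with twofold serial dilutions: ciprofloxacin 0.05–12.5 µg/mL against inhibitor 0.2–25 µg/mL. Inoculum 5 × 10⁵ cfu/mL, 20 h at 35 °C, visual MIC read-out. Fold reduction of ciprofloxacin MIC recorded at the inhibitor concentration giving it. FIC index is the sum of both drugs' FICs; ≤0.5 counts as synergy.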

[8] = test system: Staphylococcus aureus; experiment: Antibacterial activity against Staphylococcus aureus ATCC 29213 […] at 0.2 to 25 ug/ml after 20 hrs by microdilution method; format: functional, organism-based; procedure, shortened: as §2
[9] = molecular target: T1, Quinolone resistance protein NorA (Staphylococcus aureus); experiment: Inhibition of norA-mediated ethidium bromide efflux in methicillin-resistant Staphylococcus aureus SA-1199B at 20 ug/ml by spectrofluorometric analysis; procedure, shortened: as §1
[10] = molecular target: T1, Quinolone resistance protein NorA (Staphylococcus aureus); experiment: Inhibition of norA-mediated ethidium bromide efflux in methicillin-resistant Staphylococcus aureus SA-1199B at 2.5 ug/ml by spectrofluorometric analysis
Procedure, shortened: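 Whole-cell efflux assay, strain grown in Mueller Hinton II broth; compounds dissolved in DMSO, 1% DMSO in MHB II as negative control, reserpine as positive control. Background read from a pellet resuspended in clean MHB II. Fluorescence read in duplicate at ex 530 nm / em 600 nm; the mean is reported as percent reduction of efflux versus control.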

[11] = molecular target: T1, Quinolone resistance protein NorA (Staphylococcus aureus); experiment: Inhibition of norA-mediated ethidium bromide efflux in methicillin-resistant Staphylococcus aureus SA-1199B at 10 ug/ml by spectrofluorometric analysis; procedure, shortened: as §1
[12] = molecular target: T1, Quinolone resistance protein NorA (Staphylococcus aureus); experiment: Inhibition of norA in Staphylococcus aureus SA-1199B overexpressing norA assessed as fold reduction in ciprofloxacin MIC by checkerboard assay
[13] = molecular target: T1, Quinolone resistance protein NorA (Staphylococcus aureus); experiment: Inhibition of norA in Staphylococcus aureus ATCC […] assessed as fold reduction in ciprofloxacin MIC at 3.13 ug/mL by checkerboard assay; procedure, shortened: as §3
[14] = molecular target: T1, Quinolone resistance protein NorA (Staphylococcus aureus); settings: SA-1199B
[15] = molecular target: T1, Quinolone resistance protein NorA (Staphylococcus aureus); experiment: Inhibition of norA in Staphylococcus aureus SA-1199B overexpressing norA assessed as fold reduction in ciprofloxacin MIC by checkerboard assay; procedure, shortened: as §3
[16] = molecular target: T1, Quinolone resistance protein NorA (Staphylococcus aureus); settings: ATCC 29213
[17] = molecular target: T1, Quinolone resistance protein NorA (Staphylococcus aureus); experiment: Inhibition of norA in Staphylococcus aureus SA-1199B overexpressing norA assessed as fold reduction in ciprofloxacin MIC at 25 ug/mL by checkerboard assay
[18] = molecular target: T1, Quinolone resistance protein NorA (Staphylococcus aureus); experiment: Inhibition of norA in Staphylococcus aureus ATCC […] assessed as fold reduction in ciprofloxacin MIC at 25 ug/mL by checkerboard assay
[19] = molecular target: T1, Quinolone resistance protein NorA (Staphylococcus aureus); experiment: Inhibition of norA in Staphylococcus aureus SA-1199B overexpressing norA assessed as fold reduction in ciprofloxacin MIC at 3.13 ug/mL by checkerboard assay; procedure, shortened: as §3
[20] = test system: Staphylococcus aureus; experiment: Antibacterial activity against Staphylococcus aureus ATCC […] at 25 ug/ml after 20 hrs by microdilution method; format: functional, organism-based; procedure, shortened: as §2
[21] = test system: Staphylococcus aureus; experiment: Antibacterial activity against Staphylococcus aureus SA-1199B overexpressing norA at 25 ug/ml after 20 hrs by microdilution method; format: functional, organism-based; procedure, shortened: as §2

| SMILES | inhibition [1] | inhibition [4] [%] | Activity [5] | IC50 [6] [µM] | Activity [8] | inhibition [9] [%] | inhibition [10] [%] | inhibition [11] [%] | other results |
| --- | --- | --- | --- | --- | --- | --- | --- | --- | --- |
| C=CCOc1ccc(C(=O)/C=C/c2cccc(OC)c2OC)cc1 | inactive |  |  |  |  |  |  |  |  |
| COc1ccc(CCN(C)CCCC(C#N)(c2ccc(OC)c(OC)c2)C(C)C)cc1OC (centres undefined) | inactive |  |  |  |  |  |  |  |  |
| COc1cc(/C=C/C(=O)c2cccc(OC(=O)c3ccccc3)c2)cc(OC)c1 | inactive |  |  |  |  |  |  |  |  |
| COc1ccc(C(=O)/C=C/c2cccc(OCCN(C)C)c2)c(OC)c1OC | inactive |  |  |  |  |  |  |  | inhibition [2]: Active |
| COc1ccc(OC)c(/C=C/C(=O)c2ccc(O)cc2)c1 | inactive | 56.6 | inactive | 15 | inactive | 91 | 23.3 | 82.7 | fractional inhibitory concentration index (FICI) [3]: 0.25; fractional inhibitory concentration index (FICI) [7]: 0.25 |
| C=CCOc1ccccc1C(=O)/C=C/c1ccc(OCC(=O)O)cc1 | inactive | 46.2 | inactive | 16.9 | inactive | 87.1 | 14.7 | 79.9 | inhibition [12]: Dose-dependent effect; fractional inhibitory concentration index (FICI) [13]: 0.25; FICI [14]: 0.25; inhibition [15]: Dose-dependent effect |
| COC(=O)[C@H]1[C@H]2C[C@@H]3c4[nH]c5cc(OC)ccc5c4CCN3C[C@H]2C[C@@H](OC(=O)c2cc(OC)c(OC)c(OC)c2)[C@@H]1OC [RESERPINE] |  | 48.1 |  | 8.2 |  |  | 30 | 71.8 | FICI [16]: 0.25; FICI [14]: 0.25 |
| COc1ccc(/C=C/C(=O)c2ccc(O)cc2)c(OC)c1 | inactive | 24.1 | inactive | 29.1 | inactive | 89.6 | 17.3 | 62.7 | FICI [16]: 0.25; fractional inhibitory concentration index (FICI) [7]: 0.25 |
| CN(C)CCOc1ccc(C(=O)/C=C/c2ccccc2)cc1 | inactive | 36.1 | inactive | 28.4 | inactive | 83.6 | 21.8 | 56.9 | fractional inhibitory concentration index (FICI) [17]: > 0.5; fractional inhibitory concentration index (FICI) [18]: > 0.5 |
| C[C@@H]1O[C@@H](Oc2c(-c3ccc(O)cc3)oc3cc(O)cc(O)c3c2=O)[C@H](OC(=O)/C=C/c2ccc(O)cc2)[C@H](O)[C@H]1OC(=O)/C=C/c1ccc(O)cc1 | inactive |  |  |  |  |  |  |  |  |
| CN(C)CCOc1ccc(C(=O)/C=C/c2ccc(N(C)C)cc2)cc1 | inactive | 96.5 | inactive | 7.7 | inactive | 98.7 | 48 | 97.4 | fractional inhibitory concentration index (FICI) [3]: 0.5; fractional inhibitory concentration index (FICI) [17]: inactive |
| COc1ccc(/C=C/C(=O)c2ccccc2OC)c(OC)c1 | inactive |  |  |  |  |  |  |  |  |
| CN(C)CCOc1ccc(C(=O)/C=C/c2ccccc2F)cc1 | inactive | 48.5 | inactive | 18.1 | inactive | 97 | 33.7 | 70.3 | fractional inhibitory concentration index (FICI) [17]: 0.25; fractional inhibitory concentration index (FICI) [18]: > 1 |
| CN(C)CCOc1ccc(C(=O)/C=C/c2ccc(C#N)cc2)cc1 | inactive |  |  |  |  |  |  |  |  |
| CN(C)CCOc1ccc(C(=O)/C=C/c2ccc(Oc3ccccc3)cc2)cc1 | inactive | 68.8 |  | 9 |  | 99.1 | 43.4 | 97.5 | FICI [16]: 0.26; fractional inhibitory concentration index (FICI) [19]: 0.38; Activity [20]: Active; Activity [21]: Active |
| COc1cc(OC)c(/C=C/C(=O)c2ccc(O)cc2)c(OC)c1 | inactive |  |  |  |  |  |  |  |  |
| CN(C)CCOc1ccc(C(=O)/C=C/c2cccc(F)c2)cc1 | inactive |  |  |  |  |  |  |  |  |
| COc1cccc(/C=C/C(=O)c2ccc(O)cc2)c1OC | inactive | 38 | inactive | 24.3 | inactive | 90.8 | 11.7 | 73.3 | FICI [16]: 0.25; fractional inhibitory concentration index (FICI) [7]: 0.25 |
| COc1ccc(C(=O)/C=C/c2cccc(N(C)C)c2)c(OC)c1OC | inactive |  |  |  |  |  |  |  |  |
| COc1cc(O)cc(C)c1/C=C/C(=O)c1ccc(O)cc1 | inactive | 63.7 | inactive | 13.4 | inactive | 91.7 | 36.6 | 84.3 | fractional inhibitory concentration index (FICI) [3]: 0.25; inhibition [12]: Dose-dependent effect; FICI [14]: 0.25; inhibition [2]: inactive; inhibition [15]: Dose-dependent effect |
| COc1ccc(/C=C/C(=O)c2ccc(O)cc2)cc1OC | inactive | 38.3 | inactive | 26.5 | inactive | 87.9 | 14 | 64.3 | fractional inhibitory concentration index (FICI) [17]: 0.25; fractional inhibitory concentration index (FICI) [18]: 0.25 |
| COc1cc(/C=C/C(=O)c2ccc(OC)c(OC)c2OC)cc(OC)c1 | inactive |  |  |  |  |  |  |  |  |
| CN(C)CCOc1ccc(C(=O)/C=C/c2ccc(F)cc2)cc1 | inactive |  |  |  |  |  |  |  |  |
